{"data": "Measured values collected from several papers", "target": "Protein kinase C gamma type (PRKCG, Homo sapiens, UniProt P05129)", "note": "Lines come from different studies, so protocols differ."}
{"SMILES": "CCCOc1ccc(OC)c(F)c1C(=O)c1ccc(C(=O)N[C@@H]2CNC[C@H]2NC(=O)c2ccc3[nH]ncc3c2)cc1", "test": "enzyme activity, inhibitor", "conditions": "10 µM", "measurement": "remaining activity", "result": "73%"}
{"SMILES": "N#CCCc1ccc2c(c1)-c1[nH]c3ccc([N+](=O)[O-])cc3c1CC(=O)N2", "test": "cell-free assay", "conditions": "0.5 µM", "measurement": "remaining signal", "result": "93.3%"}
{"SMILES": "COc1cc2ncnc(Nc3ccc(Oc4ccccc4)c(C)c3C)c2cc1OC", "test": "enzyme activity, inhibitor", "conditions": "1 µM", "measurement": "inhibition", "result": "1%"}
{"SMILES": "Cc1ccc(NC(=O)c2ccc(C)c(C(F)(F)F)c2)cc1C#Cc1nn(C2CCC(O)CC2)c2ncnc(N)c12 (stereo not shown)", "test": "cell-free assay", "conditions": "10 µM", "measurement": "remaining signal", "result": "90%"}
{"SMILES": "CCN(CC)CCNC(=O)c1c(C)[nH]c(/C=C2\\C(=O)Nc3ccc(F)cc32)c1C", "test": "enzyme activity, inhibitor", "conditions": "10 µM", "measurement": "inhibition", "result": "32%"}
{"SMILES": "Cc1ccc(-n2nc(C(C)(C)C)cc2NC(=O)Nc2ccc(OCCN3CCOCC3)c3ccccc23)cc1", "test": "enzyme activity, inhibitor", "conditions": "10 µM", "measurement": "inhibition", "result": "7%"}
{"SMILES": "Cc1ccc(C(=O)NCc2ccsc2)cc1C#Cc1cn(C(C)C)c2ncnc(N)c12", "test": "enzyme activity, inhibitor", "conditions": "1 µM", "measurement": "activity vs control", "result": "97%"}
{"SMILES": "FC(F)(F)Oc1cccc(-c2cnc3ccc(-c4ccncc4)nn23)c1", "test": "enzyme activity, inhibitor, radiometric", "conditions": "1 µM", "measurement": "activity vs control", "result": "96%"}
{"SMILES": "COc1cc(Nc2cnc(C#N)c(O[C@H](C)CN(C)C)n2)ncc1-c1cnn(C)c1", "test": "enzyme activity, inhibitor, radiometric", "conditions": "1 µM", "measurement": "remaining activity", "result": "90%"}
{"SMILES": "CC(C)(C)c1nc(-c2cccc(NS(=O)(=O)c3c(F)cccc3F)c2F)c(-c2ccnc(N)n2)s1", "test": "enzyme activity, inhibitor, radiometric", "conditions": "1 µM", "measurement": "remaining activity", "result": "102%"}
{"SMILES": "CC(C)c1ccc(NC(=O)c2cccs2)c(-c2nc3ccccc3[nH]c2=O)c1", "test": "enzyme activity, inhibitor", "conditions": "1 µM", "measurement": "activity vs control", "result": "106%"}
{"SMILES": "O=C(Nc1cnn(-c2csc(C(=O)NC3COC3)c2)c1)Nc1c(F)cccc1Cl", "test": "enzyme activity, inhibitor", "conditions": "5 µM", "measurement": "remaining activity", "result": "98.3%"}
{"SMILES": "CC/C(=N\\NC(=O)NCc1cccc(O)c1)c1ccc(O)c(C)c1O", "test": "enzyme activity, inhibitor", "conditions": "0.1 µM", "measurement": "inhibition", "result": "3.6%"}
{"SMILES": "CCOc1cc(-c2nncn2C)ccc1Nc1ncc2cc(C)nc(NCC(C)(C)C)c2n1", "test": "enzyme activity, inhibitor, FRET", "conditions": "1 µM", "measurement": "inhibition", "result": "< 15%"}
{"SMILES": "Cc1ccc(Nc2nccc(N(C)c3ccc4c(C)n(C)nc4c3)n2)cc1S(N)(=O)=O", "test": "enzyme activity, inhibitor", "conditions": "10 µM", "measurement": "inhibition", "result": "45%"}
{"SMILES": "CC(C)(O)[C@H]1CC[C@H](Nc2ccc3ncc(-c4cccc(C(F)(F)F)c4)n3n2)CC1", "test": "enzyme activity, inhibitor", "conditions": "1 µM", "measurement": "remaining activity", "result": "99%"}
